Hits are enriched below; roughly 4% of the tested compounds scored in any of these assays.
FAS-TE inh – blocks the thioesterase domain of human fatty acid synthase | P49327 | recombinant FAS-TE, OMFH fluorogenic substrate, fluorescence endpoint | inhibition, % at 15 µM | actives 0.67% (n = 360,000) | AID 602261;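 active = compounds whose normalised, plate-corrected inhibition of enzyme fluorescence in the single-dose primary screen is 50% or more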;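 also: 0% = DMSO with enzyme and 100% = substrate without enzyme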
SENP1 FRET inh – blocks the human SENP1 SUMO protease catalytic domain. actives 0.21% (n = 360,000). recombinant SENP1 catalytic domain, CyPet-SUMO1-YPet FRET cleavage. inhibition, % at 10 µM. AID 624204. Q9P0U3;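 active = inhibition at least 30% at 10 µM, raw YFP signal under a set limit, fluorescence ratio 0.5 to 1.5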;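 also: 0% = enzyme with DMSO and 100% = no enzyme wells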
Target sequence (Q9P0U3 419-644 limits assumed): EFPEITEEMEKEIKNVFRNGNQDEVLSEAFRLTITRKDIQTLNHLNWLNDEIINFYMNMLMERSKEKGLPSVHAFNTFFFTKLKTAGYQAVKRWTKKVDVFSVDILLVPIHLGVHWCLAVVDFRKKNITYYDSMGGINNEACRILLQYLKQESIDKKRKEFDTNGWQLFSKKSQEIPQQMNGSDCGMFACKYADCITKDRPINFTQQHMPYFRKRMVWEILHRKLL
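Test system: hSENP1 catalytic domain, recombinant; Amount: 20 pM final SENP1 enzyme; Medium: Tris pH 8 buffer plus EDTA, NaCl, BME, BSA, NP40, catalase; Schedule: 50 min enzyme reaction, room temperature, light-protected; Technique: FRET fluorescence in CFP and YFP emission channels; Controls: no-enzyme wells low, DMSO-plus-enzyme wells high control.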
hiPSC survival – enhancers of human iPSC single-cell survival; hiPSC single-cell survival, ATPlite luminescence; 100% = ROCK inhibitor wells, 0% = DMSO; survival enhancement, % at 20 µM; actives 0.044% (n = 360,000); AID 602274; in the data active = survival enhancement above about 18%;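 also: cells exposed to compounds for 16 hours before the ATP read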
Arr AP2 block – human beta-arrestin and AP2 interaction inhibition | actives 0.31% (n = 340,000) | FITC-arrestin peptide / GST-AP2 beads, flow cytometry; AP2 beta2 appendage carries R879A mutation | inhibition, % at 10 µM;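 active = inhibition above a set limit, near 3 SD of compounds lacking own fluorescence, cut at about 54% in these data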;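 also: plate controls were DMSO wells for no effect and 5 µM unlabelled arrestin peptide for full effect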
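Assay system: GST-AP2 R879A bound to glutathione beads, E. coli-expressed; Medium: PBS with 0.05% Tween 20 and 0.1% BSA; Also added: fluorescein-tagged arrestin peptide at 50 nM final; Timing: 12 min plus 1 h, RT; Measured by: flow cytometry, FL1 (488/535 nm); Evaluation: percent drop in bead-associated FITC signal.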
Cardio protect – modulators protecting cardiomyocytes from myocardial damage; H9c2 cardiomyocytes, H2O2 injury protection, ATPLite, 2 h; AID 588492; actives 0.63% (n = 360,000); protection from H2O2 cell death, % at 20 µM;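 active = compounds giving at least 50% protection of heart cells from peroxide-induced death in the single-dose screen, raw or plate-pattern-corrected value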;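 also: 0% = DMSO wells with peroxide and 100% = DMSO wells without peroxide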
GRIN3A LBD mod – modulators (binders) of human NR3A ligand-binding domain. NR3A LBD differential scanning fluorimetry, Tm shift; 0% = protein alone, 100% = glycine-bound protein. Tm shift relative to glycine control, % at 25 µM. actives 2.5% (n = 340,000). AID 1259313;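 active = melting temperature shift of at least 10% of the positive control shift, at one fixed dose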
FAS-TE inh conf – confirmation of human fatty acid synthase thioesterase inhibitors; shares compounds with FAS-TE inh; actives 45% (n = 2,300); inhibition, % at 15 µM; recombinant FAS-TE, OMFH fluorogenic substrate, fluorescence;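 active = compounds inhibiting the enzyme by at least 50% at 15 µM in any one of the replicates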;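 also: 0% = enzyme with DMSO only and 100% = wells lacking enzyme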
Numbers without * were called inactive; . = not tested or not shown.

SMILES	FAS-TE inh	SENP1 FRET inh	hiPSC survival	Arr AP2 block	Cardio protect	GRIN3A LBD mod	FAS-TE inh conf
COc1ccccc1NC(=O)c1nc(S(=O)(=O)Cc2ccccc2)ncc1Cl	55*	-1	3	3	-17	6	19
Cc1cccc(Oc2ccc(S(=O)(=O)N3CCCCC3)cc2NC(=O)C2=COCCO2)c1	65*	-3	-2	2	-8	-1	6
COc1cc(/C=C(\C#N)C(=O)NCC2CCCO2)ccc1OCC(=O)O (centres undefined)	-5	-6	1	-3	0	-2	.
Cc1ccc(C(=O)N/C(=C/c2ccc(-c3ccc([N+](=O)[O-])cc3)o2)C(=O)NCCCN(C)C)cc1	57*	-30	0	8	-7	-2	56*
Cc1ccc(C(=O)CN(CCC(=O)O)S(=O)(=O)c2ccc([N+](=O)[O-])cc2)cc1	62*	2	0	-3	-1	-1	79*
O=C(COC(=O)c1cc([N+](=O)[O-])ccc1NCCO)Nc1cccc(S(=O)(=O)N2CCCC2)c1	70*	0	3	34	-8	1	69*
Cc1ccc(C2C(/C=C3/SC(=S)NC3=O)=C(c3cccs3)Oc3ccccc32)cc1 (centres undefined)	64*	23	1	28	-27	2	22
CCCN(CC(=O)Nc1ccccc1C)C(=O)Cc1c[nH]c2ccccc12	-2	2	0	15	-6	0	.
CN1OC[C@@H]2CN3C(=O)N(c4ccccc4)c4ccccc4[C@@H]3C[C@@H]21	-4	-21	2	.	2	.	.
CN(Cc1ccccc1)Cc1cc(=O)oc2ccc3ccccc3c12	27	-4	3	.	-2	.	.
CCc1nc2ccc(C(=O)N3CCN(C(=O)c4ccco4)CC3)cn2c1N(C)C(=O)COc1ccccc1	-7	1	-1	.	1	.	.
O=C(OCC(=O)N1CCc2ccccc2C1)c1cccc([N+](=O)[O-])c1	56*	3	0	5	-3	0	67*
O=C(N/N=C\c1ccc(Cl)cc1)C1=NOC2COC3(CCN(c4ccc([N+](=O)[O-])cc4)CC3)OCC12 (centres undefined)	69*	-15	1	42	-11	-3	19
COc1cc(C(=O)NCC(c2cccs2)N2CCOCC2)cc(Br)c1OCc1ccccc1 (centres undefined)	27	0	0	27	-3	-14	.
COc1ccc(-n2c(SCc3ccc([N+](=O)[O-])cc3)nnc2-c2ccc(C)cc2)cc1	58*	1	0	43	-2	-3	42
Nc1ncnc(Nc2ccccc2Oc2ccccc2)n1	-4	2	0	3	-2	1	.
O=C(Cn1cc([N+](=O)[O-])ccc1=O)NCC1COc2ccccc2O1 (centres undefined)	52*	-2	1	-7	5	2	55*
CCOC(=O)c1c(-c2ccccc2)csc1NC(=O)c1cc(S(=O)(=O)N2CCOCC2)ccc1C	52*	0	-2	14	-6	3	17
Cc1ccc2ccccc2c1C(O)c1ncc(-c2cccc(F)c2)[nH]1 (centres undefined)	2	-1	3	.	-10	.	.
COc1ccc(S(=O)(=O)c2cnc3ccc(OC)cc3c2N2CCC3(CC2)OCCO3)cc1	72*	-5	0	10	36	-2	60*
O=C(CCNC(=O)c1ccc([N+](=O)[O-])cc1)NCCc1ccccc1	60*	0	-1	7	-3	-3	46*
Cc1ccccc1S(=O)(=O)N1C[C@@H]2C(C(=O)C[C@@H]3C(=O)N(C)C(=O)[C@@H]32)[C@@H]1c1ccc(Cl)cc1 (some centres undefined)	.	9	.	.	.	.	.
CCOC(=O)[C@H]1[C@H]2COc3ccc(C)cc3[C@@H]2N2C(=O)c3ccc(Cl)cc3NC(=O)[C@@]12C	17	1	-3	-3	13	1	.
CCN(Cc1ccccc1)C(=O)c1c[nH]c2ccc(S(=O)(=O)N(C)CCC#N)cc2c1=O	59*	-8	0	3	6	-6	67*
CCCCC(=O)N(C)c1c(CC)nc2c(OCc3cc(Cl)cc(Cl)c3)cccn12	21	-2	0	.	-8	.	.
SMILES	FAS-TE inh	SENP1 FRET inh	hiPSC survival	Arr AP2 block	Cardio protect	GRIN3A LBD mod	FAS-TE inh conf
CCOC(=O)c1c(NC(=O)CSc2ncnc3ccccc23)sc(C(C)=O)c1C	50*	-7	2	8	-16	-5	17
Cc1nc(-c2c(C(F)(F)F)noc2-c2ccc(O)cc2O)cs1	0	1	3	-2	-6	2	.
CC(C)[C@H](NC(=O)OC(C)(C)C)c1cc(C(=O)N2CCOCC2)c(N)s1	.	1	.	.	.	.	.
COc1ccc2c(c1)OC[C@H]1[C@H]2N2C(=O)CN(Cc3ccc(F)cc3)C(=O)[C@@]2(C)[C@H]1c1ccccc1	61*	2	-3	0	-3	-6	41
C=C(C)CSc1ncc(-c2cccc(C(F)(F)F)c2)cn1	58*	0	9	-1	-4	1	36*
NS(=O)(=O)c1ccc(CCNC(=O)COC(=O)Cc2ccc(Cl)cc2)cc1	-8	1	2	.	4	.	.
CN(c1ccccc1)S(=O)(=O)c1ccc(NC(=O)c2nc(S(C)(=O)=O)ncc2Cl)cc1	58*	0	13	7	-15	-5	68*
Cc1ccc(C(=O)NCCc2cccc(Cl)c2)cc1[N+](=O)[O-]	52*	1	1	-6	-8	-5	32
Cc1ccc(NC(=O)N/C=C/c2ccccc2)cc1	1	1	2	2	8	1	.
COc1ccc2[nH]c3c(c2c1)CCN1C(=O)C(CC(=O)NCCc2ccccn2)C[C@H](C(=O)N2CCOCC2)[C@@]31CCC1CCCC1 (some centres undefined)	61*	-2	-2	12	-4	0	46*
COC(=O)[C@@]1(Cc2ccc(OC)cc2)[C@H]2c3cc(C(=O)N4CCCC4)n(Cc4ccc(S(C)(=O)=O)cc4)c3C[C@H]2CN1C(=O)c1ccccc1	14	-5	0	.	.	.	.
